Measured values taken from ChEMBL document CHEMBL4304745, “On the Process of Discovering Leads That Target the Heparin-Binding Site of Neutrophil Elastase in the Sputum of Cystic Fibrosis Patients” (J Med Chem, 2019).
Activity calls are given as the source filed them. The rule behind the calls is not given here.

Experiments:
Neutrophil elastase = molecular target: T1, Neutrophil elastase (Homo sapiens, UniProt P08246); experiment: Inhibition of human neutrophil elastase using S1384 as substrate preincubated for 5 mins followed by substrate addition
T1 sequence (P08246 whole entry): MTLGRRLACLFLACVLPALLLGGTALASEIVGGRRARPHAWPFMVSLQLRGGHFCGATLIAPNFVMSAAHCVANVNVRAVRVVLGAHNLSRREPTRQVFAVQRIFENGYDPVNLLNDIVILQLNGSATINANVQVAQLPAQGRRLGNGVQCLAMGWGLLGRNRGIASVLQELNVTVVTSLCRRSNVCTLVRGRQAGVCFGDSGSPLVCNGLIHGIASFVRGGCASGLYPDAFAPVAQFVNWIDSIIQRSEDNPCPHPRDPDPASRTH

[1] = molecular target: T2, Neutrophil elastase (Homo sapiens) (UniProt P08246); experiment: Mixed type inhibition of human neutrophil elastase assessed as decrease in Vmax for substrate at 1000 uM using varying levels of S1384 as substrate by Michaelis-Menten plot analysis relative to control
T2 sequence (whole entry): T1 sequence (P08246 whole entry)

[2] = molecular target: T2, Neutrophil elastase (Homo sapiens); experiment: Mixed type inhibition of human neutrophil elastase assessed as increase in Km for substrate at 1000 uM using varying levels of S1384 as substrate by Michaelis-Menten plot analysis relative to control
[3] = molecular target: T2, Neutrophil elastase (Homo sapiens); experiment: Inhibition of human neutrophil elastase assessed as reduction in elastin-congo red hydrolysis preincubated for 30 mins followed by elastin-congo red addition measured after 48 hrs
Procedure, shortened: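 Elastin-congo red hydrolysis by HNE at pH 8. Congo red released by elastin degradation is quantified by absorbance at 497 nm. Run in triplicate; error bars are one standard deviation.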

Plasma [4] = experiment: Anticoagulant activity in human plasma assessed as effect on activated partial thromboplastin time at 855 uM measured after 5 mins; type: ADME, cell-free
Procedure, shortened: (§1)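 APTT and PT recorded in human plasma with compound present at concentrations up to 855 µM. The read-out is the change in clotting time relative to untreated plasma.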

Plasma [5] = experiment: Anticoagulant activity in human plasma assessed as effect on prothrombin time at 855 uM measured after 5 mins; type: ADME, cell-free; procedure, shortened: as §1
Coagulation factor X = Coagulation factor X (Homo sapiens, UniProt P00742); experiment: Inhibition of factor 10a (unknown origin) using spectrozyme as substrate preincubated for 5 mins followed by substrate addition
Chain of Coagulation factor X (P00742 41-179 limits assumed): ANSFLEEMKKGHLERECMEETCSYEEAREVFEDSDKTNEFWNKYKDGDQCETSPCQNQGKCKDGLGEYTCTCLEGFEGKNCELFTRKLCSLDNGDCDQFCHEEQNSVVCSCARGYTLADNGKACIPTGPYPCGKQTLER
Chain of Coagulation factor X (P00742 235-488 limits assumed): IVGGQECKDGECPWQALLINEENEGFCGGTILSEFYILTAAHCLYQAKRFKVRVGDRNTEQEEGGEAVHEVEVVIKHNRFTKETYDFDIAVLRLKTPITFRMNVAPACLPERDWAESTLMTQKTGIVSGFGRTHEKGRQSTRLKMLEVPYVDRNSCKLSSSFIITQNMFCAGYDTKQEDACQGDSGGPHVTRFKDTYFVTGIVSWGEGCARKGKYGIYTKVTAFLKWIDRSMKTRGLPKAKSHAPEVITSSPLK

Prothrombin = Prothrombin (Homo sapiens, UniProt P00734); experiment: Inhibition of thrombin (unknown origin) using spectrozyme as substrate preincubated for 5 mins followed by substrate addition
Plasminogen = Plasminogen (Homo sapiens, UniProt P00747); experiment: Inhibition of plasmin (unknown origin) using spectrozyme as substrate preincubated for 5 mins followed by substrate addition
Chain of Plasminogen (P00747 97-580 limits assumed): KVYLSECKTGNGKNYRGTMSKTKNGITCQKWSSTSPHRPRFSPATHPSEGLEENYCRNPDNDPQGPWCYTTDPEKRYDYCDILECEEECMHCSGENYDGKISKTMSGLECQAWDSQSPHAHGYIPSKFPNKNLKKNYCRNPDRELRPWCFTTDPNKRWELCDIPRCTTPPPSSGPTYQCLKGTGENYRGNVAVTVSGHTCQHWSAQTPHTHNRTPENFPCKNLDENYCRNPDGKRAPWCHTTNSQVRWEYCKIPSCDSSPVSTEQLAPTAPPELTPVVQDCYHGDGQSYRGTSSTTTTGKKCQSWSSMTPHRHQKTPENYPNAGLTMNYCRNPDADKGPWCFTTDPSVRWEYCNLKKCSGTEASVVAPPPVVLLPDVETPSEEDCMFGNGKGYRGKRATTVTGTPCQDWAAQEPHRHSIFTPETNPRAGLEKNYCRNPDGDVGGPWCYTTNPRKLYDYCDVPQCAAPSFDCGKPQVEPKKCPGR
Chain of Plasminogen (P00747 581-810 limits assumed): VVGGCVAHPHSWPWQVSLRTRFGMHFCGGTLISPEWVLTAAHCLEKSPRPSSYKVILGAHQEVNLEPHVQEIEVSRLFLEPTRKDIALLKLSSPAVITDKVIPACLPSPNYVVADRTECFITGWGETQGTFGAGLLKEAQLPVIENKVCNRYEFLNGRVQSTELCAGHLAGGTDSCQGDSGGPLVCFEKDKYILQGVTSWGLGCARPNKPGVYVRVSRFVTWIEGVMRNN

Cathepsin G = molecular target: T3, Cathepsin G (Homo sapiens, UniProt P08311); experiment: Inhibition of human leukocyte cathepsin G using S7388 as substrate preincubated for 5 mins followed by substrate addition
T3 sequence (P08311 whole entry): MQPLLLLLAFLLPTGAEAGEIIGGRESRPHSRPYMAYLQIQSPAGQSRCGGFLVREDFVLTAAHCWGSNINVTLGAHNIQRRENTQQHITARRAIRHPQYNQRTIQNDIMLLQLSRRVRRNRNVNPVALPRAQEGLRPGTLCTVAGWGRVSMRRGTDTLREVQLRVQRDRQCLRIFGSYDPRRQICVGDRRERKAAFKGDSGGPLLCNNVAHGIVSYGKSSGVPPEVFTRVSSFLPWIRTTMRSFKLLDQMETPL

Coagulation factor XI = Coagulation factor XI (Homo sapiens, UniProt P03951); experiment: Inhibition of factor 11a (unknown origin) using S-2366 as substrate preincubated for 5 mins followed by substrate addition
Chain of Coagulation factor XI (P03951 19-387 limits assumed): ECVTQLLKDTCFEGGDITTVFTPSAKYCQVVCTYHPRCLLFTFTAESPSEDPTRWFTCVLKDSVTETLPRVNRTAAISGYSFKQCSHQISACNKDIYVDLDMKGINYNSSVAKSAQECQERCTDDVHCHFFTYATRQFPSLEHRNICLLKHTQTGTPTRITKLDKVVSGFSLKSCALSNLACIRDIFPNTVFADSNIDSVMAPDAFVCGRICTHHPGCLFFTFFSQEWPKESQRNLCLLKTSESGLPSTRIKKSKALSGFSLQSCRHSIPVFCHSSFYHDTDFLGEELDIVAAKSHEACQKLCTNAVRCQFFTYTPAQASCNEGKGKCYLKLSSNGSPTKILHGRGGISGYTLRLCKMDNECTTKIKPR
Chain of Coagulation factor XI (P03951 388-625 limits assumed): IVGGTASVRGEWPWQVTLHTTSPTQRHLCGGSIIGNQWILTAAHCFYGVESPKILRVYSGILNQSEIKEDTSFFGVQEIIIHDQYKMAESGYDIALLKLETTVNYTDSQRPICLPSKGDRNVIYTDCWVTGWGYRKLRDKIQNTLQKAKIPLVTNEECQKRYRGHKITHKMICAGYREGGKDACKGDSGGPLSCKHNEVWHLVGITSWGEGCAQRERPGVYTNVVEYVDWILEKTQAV

Homo sapiens [6] = organism: Homo sapiens; experiment: Selectivity ratio of IC50 for factor 11 (unknown origin) to IC50 for human neutrophil elastase
Homo sapiens [7] = organism: Homo sapiens; experiment: Selectivity ratio of IC50 for factor 10a (unknown origin) to IC50 for human neutrophil elastase
Homo sapiens [8] = organism: Homo sapiens; experiment: Selectivity ratio of IC50 for thrombin (unknown origin) to IC50 for human neutrophil elastase
Homo sapiens [9] = organism: Homo sapiens; experiment: Selectivity ratio of IC50 for plasmin (unknown origin) to IC50 for human neutrophil elastase
Myeloblastin = molecular target: T4, Myeloblastin (Homo sapiens, UniProt P24158); experiment: Inhibition of human neutrophil proteinase 3 using M4765 as substrate preincubated for 5 mins followed by substrate addition
T4 sequence (P24158 whole entry): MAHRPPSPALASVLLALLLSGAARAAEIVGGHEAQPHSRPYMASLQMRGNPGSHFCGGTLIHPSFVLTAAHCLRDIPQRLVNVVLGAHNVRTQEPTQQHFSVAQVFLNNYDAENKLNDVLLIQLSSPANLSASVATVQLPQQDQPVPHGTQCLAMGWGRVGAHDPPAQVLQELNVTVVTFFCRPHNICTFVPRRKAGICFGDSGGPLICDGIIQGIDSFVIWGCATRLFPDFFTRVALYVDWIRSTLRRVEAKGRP

[10] = molecular target: T2, Neutrophil elastase (Homo sapiens); experiment: Inhibition of neutrophil elastase in cystic fibrosis patient-derived sputum 2 mM using S1384 as substrate measured after 2 hrs; type: tissue-based
[11] = molecular target: T2, Neutrophil elastase (Homo sapiens); experiment: Inhibition of neutrophil elastase in cystic fibrosis patient-derived sputum up to 250 using S1384 as substrate measured after 2 hrs in presence of DNAse1 and 150 mM NaCl; type: tissue-based
[12] = molecular target: T2, Neutrophil elastase (Homo sapiens); experiment: Inhibition of neutrophil elastase in cystic fibrosis patient-derived sputum using S1384 as substrate measured after 2 hrs in presence of DNAse1 and 150 mM NaCl; type: tissue-based
Procedure, shortened: (§2)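 Sputum from cystic fibrosis patients is cleared of insoluble debris by centrifugation and treated with DNase. HNE activity is then read by chromogenic substrate hydrolysis across increasing compound concentrations, up to about 2 mM.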

[13] = molecular target: T2, Neutrophil elastase (Homo sapiens); experiment: Inhibition of neutrophil elastase in cystic fibrosis patient-derived sputum at 2 mM using S1384 as substrate measured after 2 hrs in presence of DNAse1 and 150 mM NaCl; type: tissue-based; procedure, shortened: as §2
[14] = molecular target: T2, Neutrophil elastase (Homo sapiens); experiment: Inhibition of neutrophil elastase in cystic fibrosis patient-derived sputum at 2 mM using S1384 as substrate measured after 2 hrs in presence of DNAse1 and 400 mM NaCl; type: tissue-based; procedure, shortened: as §2
[15] = Solubility of the compound in water; type: physicochemical
Plasma [16] = experiment: Anticoagulant activity in human plasma assessed as concentration required to double the activated partial thromboplastin time measured after 5 mins; type: ADME, cell-free
Procedure, shortened: (§3)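 Clotting times (APTT and PT) measured in human plasma over a range of compound concentrations. The value is the concentration needed to double each clotting time.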

Plasma [17] = experiment: Anticoagulant activity in human plasma assessed as concentration required to double the prothrombin time measured after 5 mins; type: ADME, cell-free; procedure, shortened: as §3
[18] = compound: O=c1cc(-c2ccc(OS(=O)(=O)O)cc2)oc2cc(OS(=O)(=O)O)cc(OCc3cccc(COc4cc(OS(=O)(=O)O)cc5oc(-c6ccc(OS(=O)(=O)O)cc6)cc(=O)c45)n3)c12; experiment: Mixed type inhibition of human neutrophil elastase assessed as Vmax for substrate at 250 uM using varying levels of S1384 as substrate by Michaelis-Menten plot analysis (reference value: 40.1 +/- 0.5 mAU/min)
[19] = compound: O=c1cc(-c2ccc(OS(=O)(=O)O)cc2)oc2cc(OS(=O)(=O)O)cc(OCc3cccc(COc4cc(OS(=O)(=O)O)cc5oc(-c6ccc(OS(=O)(=O)O)cc6)cc(=O)c45)n3)c12; experiment: Mixed type inhibition of human neutrophil elastase assessed as Vmax for substrate at 500 uM using varying levels of S1384 as substrate by Michaelis-Menten plot analysis (reference value: 40.1 +/- 0.5 mAU/min)
[20] = compound: O=c1cc(-c2ccc(OS(=O)(=O)O)cc2)oc2cc(OS(=O)(=O)O)cc(OCc3cccc(COc4cc(OS(=O)(=O)O)cc5oc(-c6ccc(OS(=O)(=O)O)cc6)cc(=O)c45)n3)c12; experiment: Mixed type inhibition of human neutrophil elastase assessed as Vmax for substrate at 750 uM using varying levels of S1384 as substrate by Michaelis-Menten plot analysis (reference value: 40.1 +/- 0.5 mAU/min)
[21] = compound: O=c1cc(-c2ccc(OS(=O)(=O)O)cc2)oc2cc(OS(=O)(=O)O)cc(OCc3cccc(COc4cc(OS(=O)(=O)O)cc5oc(-c6ccc(OS(=O)(=O)O)cc6)cc(=O)c45)n3)c12; experiment: Mixed type inhibition of human neutrophil elastase assessed as Vmax for substrate at 1000 uM using varying levels of S1384 as substrate by Michaelis-Menten plot analysis (reference value: 40.1 +/- 0.5 mAU/min)
[22] = compound: O=c1cc(-c2ccc(OS(=O)(=O)O)cc2)oc2cc(OS(=O)(=O)O)cc(OCc3cccc(COc4cc(OS(=O)(=O)O)cc5oc(-c6ccc(OS(=O)(=O)O)cc6)cc(=O)c45)n3)c12; experiment: Mixed type inhibition of human neutrophil elastase assessed as Km for substrate at 250 uM using varying levels of S1384 as substrate by Michaelis-Menten plot analysis (reference value: 650 +/- 24 uM)
[23] = compound: O=c1cc(-c2ccc(OS(=O)(=O)O)cc2)oc2cc(OS(=O)(=O)O)cc(OCc3cccc(COc4cc(OS(=O)(=O)O)cc5oc(-c6ccc(OS(=O)(=O)O)cc6)cc(=O)c45)n3)c12; experiment: Mixed type inhibition of human neutrophil elastase assessed as Km for substrate at 500 uM using varying levels of S1384 as substrate by Michaelis-Menten plot analysis (reference value: 650 +/- 24 uM)
[24] = compound: O=c1cc(-c2ccc(OS(=O)(=O)O)cc2)oc2cc(OS(=O)(=O)O)cc(OCc3cccc(COc4cc(OS(=O)(=O)O)cc5oc(-c6ccc(OS(=O)(=O)O)cc6)cc(=O)c45)n3)c12; experiment: Mixed type inhibition of human neutrophil elastase assessed as Km for substrate at 750 uM using varying levels of S1384 as substrate by Michaelis-Menten plot analysis (reference value: 650 +/- 24 uM)
[25] = compound: O=c1cc(-c2ccc(OS(=O)(=O)O)cc2)oc2cc(OS(=O)(=O)O)cc(OCc3cccc(COc4cc(OS(=O)(=O)O)cc5oc(-c6ccc(OS(=O)(=O)O)cc6)cc(=O)c45)n3)c12; experiment: Mixed type inhibition of human neutrophil elastase assessed as Km for substrate at 1000 uM using varying levels of S1384 as substrate by Michaelis-Menten plot analysis (reference value: 650 +/- 24 uM)

Molecule: O=c1cc(-c2ccc(OS(=O)(=O)O)cc2)oc2cc(OS(=O)(=O)O)cc(OCc3cccc(COc4cc(OS(=O)(=O)O)cc5oc(-c6ccc(OS(=O)(=O)O)cc6)cc(=O)c45)c3)c12
- IC50 (Neutrophil elastase): 157000 nM

Molecule: O=c1c(OS(=O)(=O)O)c(-c2ccc(OS(=O)(=O)O)c(OS(=O)(=O)O)c2)oc2cc(OS(=O)(=O)O)cc(OCc3ccc(COc4cc(OS(=O)(=O)O)cc5oc(-c6ccc(OS(=O)(=O)O)c(OS(=O)(=O)O)c6)c(OS(=O)(=O)O)c(=O)c45)cc3)c12
- IC50 (Neutrophil elastase): 230 nM

Molecule: O=c1cc(-c2ccc(OS(=O)(=O)[O-])cc2)oc2cc(OS(=O)(=O)[O-])cc(OCc3cccc(COc4cc(OS(=O)(=O)[O-])cc5oc(-c6ccc(OS(=O)(=O)[O-])cc6)cc(=O)c45)n3)c12.[Na+].[Na+].[Na+].[Na+]
- IC50 (Neutrophil elastase): 690 nM
- fold change (FC) [1]: 2.5
- fold change (FC) [2]: 3
- inhibition [3]: Active
- Activity (Plasma [4]): Non-Toxic
- Activity (Plasma [5]): Non-Toxic
- inhibition (INH) (Coagulation factor X): Active
- inhibition (INH) (Prothrombin): Active
- inhibition (INH) (Plasminogen): Active
- IC50 (Cathepsin G): 1100 nM
- inhibition (INH) (Coagulation factor XI): Active
- Ratio IC50 (Homo sapiens [6]): 28
- Ratio IC50 (Homo sapiens [7]): > 50
- Ratio IC50 (Homo sapiens [8]): > 50
- Ratio IC50 (Homo sapiens [9]): > 50
- IC50 (Myeloblastin): 54000 nM
- inhibition [10]: inactive
- inhibition [11]: inactive
- inhibition [12]: Dose-dependent effect
- inhibition [13]: 100%
- inhibition [14]: Active
- solubility [15]: > 10000 µg/mL

Molecule: O=c1c(OS(=O)(=O)O)c(-c2ccc(OS(=O)(=O)O)c(OS(=O)(=O)O)c2)oc2cc(OS(=O)(=O)O)cc(OCCOc3cc(-c4oc5cc(OS(=O)(=O)O)cc(OCCOc6cc(OS(=O)(=O)O)cc7oc(-c8ccc(OS(=O)(=O)O)c(OS(=O)(=O)O)c8)c(OS(=O)(=O)O)c(=O)c67)c5c(=O)c4OS(=O)(=O)O)ccc3OS(=O)(=O)O)c12
- IC50 (Neutrophil elastase): 140 nM

Molecule: O=C(OC[C@H]1O[C@@H](OC(=O)c2cc(OS(=O)(=O)[O-])c(O)c(OS(=O)(=O)[O-])c2)[C@H](OC(=O)c2cc(OS(=O)(=O)[O-])c(O)c(OS(=O)(=O)[O-])c2)[C@@H](OC(=O)c2cc(OS(=O)(=O)[O-])c(O)c(OS(=O)(=O)[O-])c2)[C@@H]1OC(=O)c1cc(OS(=O)(=O)[O-])c(O)c(OS(=O)(=O)[O-])c1)c1cc(OS(=O)(=O)[O-])c(O)c(OS(=O)(=O)[O-])c1.[Na+].[Na+].[Na+].[Na+].[Na+].[Na+].[Na+].[Na+].[Na+].[Na+] [sulfated pentagalloylglucoside]
- IC50 (Neutrophil elastase): 40 nM
- inhibition [3]: Active
- 2aPTT (Plasma [16]): 49 µM
- 2PT (Plasma [17]): 152 µM

B1: Neutrophil elastase (Homo sapiens), P08246 (protein)
chain: T1 sequence (P08246 whole entry)
- Vmax [18]: 38.6 mAU/min
- Vmax [19]: 30.3 mAU/min
- Vmax [20]: 19 mAU/min
- Vmax [21]: 15.3 mAU/min
- Km [22]: 908 µM
- Km [23]: 788 µM
- Km [24]: 1220 µM
- Km [25]: 1670 µM
